Data reported in ChEMBL document CHEMBL1926614, “Substituted thiazoles V. synthesis and antitumor activity of novel thiazolo[2,3-b]quinazoline and pyrido[4,3-d]thiazolo[3,2-a]pyrimidine analogues” (2012).

Columns and labels:
Type in all cases: functional
[1] = tested on: SK-MEL-5; test: Growth inhibition of human SK-MEL-5 cells at 10 uM after 48 hrs by coulter counting; settings: SK-MEL-5, 48 h, read-out: GI
Procedure, shortened: (§1)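 Single-dose primary screen across the full NCI 60-cell-line panel. Stocks were made in DMSO and diluted in PBS to a final DMSO below 1%. Cultures at 6 × 10⁴ cells/ml were run in duplicate wells alongside PBS/DMSO vehicle controls at 37 °C in humidified 5% CO₂. Data were expressed as percent growth of treated cells.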

[2] = tested on: SK-MEL-28; test: Growth inhibition of human SK-MEL-28 cells at 10 uM after 48 hrs by coulter counting; settings: SK-MEL-28, 48 h, read-out: GI; procedure, shortened: as §1
[3] = tested on: HOP-62; test: Growth inhibition of human HOP62 cells at 10 uM after 48 hrs by coulter counting; settings: HOP-62, 48 h, read-out: GI; procedure, shortened: as §1
[4] = tested on: KM12; test: Growth inhibition of human KM12 cells at 10 uM after 48 hrs by coulter counting; settings: KM12, 48 h, read-out: GI; procedure, shortened: as §1
[5] = tested on: BT-549; test: Growth inhibition of human BT549 cells at 10 uM after 48 hrs by coulter counting; settings: BT-549, 48 h, read-out: GI; procedure, shortened: as §1
[6] = tested on: SF-295; test: Growth inhibition of human SF295 cells at 10 uM after 48 hrs by coulter counting; settings: SF-295, 48 h, read-out: GI; procedure, shortened: as §1
[7] = tested on: CCRF-CEM; test: Growth inhibition of human CCRF-CEM cells at 10 uM after 48 hrs by coulter counting; settings: read-out: GI; procedure, shortened: as §1
[8] = tested on: NCI-H226; test: Growth inhibition of human NCI-H226 cells at 10 uM after 48 hrs by coulter counting; settings: NCI-H226, 48 h, read-out: GI; procedure, shortened: as §1
[9] = tested on: MOLT-4; test: Growth inhibition of human MOLT4 cells at 10 uM after 48 hrs by coulter counting; settings: MOLT-4, 48 h, read-out: GI; procedure, shortened: as §1
[10] = Growth inhibition of human NCI-322M cells at 10 uM after 48 hrs by coulter counting; settings: read-out: GI; procedure, shortened: as §1
[11] = tested on: SK-MEL-2; test: Growth inhibition of human SK-MEL-2 cells at 10 uM after 48 hrs by coulter counting; settings: SK-MEL-2, 48 h, read-out: GI; procedure, shortened: as §1
[12] = tested on: NCI/ADR-RES; test: Growth inhibition of human NCI/ADR-RES cells at 10 uM after 48 hrs by coulter counting; settings: read-out: GI; procedure, shortened: as §1
[13] = tested on: DU-145; test: Growth inhibition of human DU145 cells at 10 uM after 48 hrs by coulter counting; settings: DU-145, 48 h, read-out: GI; procedure, shortened: as §1
[14] = tested on: K562; test: Growth inhibition of human K562 cells at 10 uM after 48 hrs by coulter counting; settings: K562, 48 h, read-out: GI; procedure, shortened: as §1
[15] = tested on: ACHN; test: Growth inhibition of human ACHN cells at 10 uM after 48 hrs by coulter counting; settings: read-out: GI; procedure, shortened: as §1
[16] = tested on: NCI-H460; test: Growth inhibition of human NCI-H460 cells at 10 uM after 48 hrs by coulter counting; settings: NCI-H460, 48 h, read-out: GI; procedure, shortened: as §1
[17] = tested on: LOX IMVI; test: Growth inhibition of human LOXIMVI cells at 10 uM after 48 hrs by coulter counting; settings: read-out: GI; procedure, shortened: as §1
[18] = tested on: M14; test: Growth inhibition of human M14 cells at 10 uM after 48 hrs by coulter counting; settings: M14, 48 h, read-out: GI; procedure, shortened: as §1
[19] = tested on: MCF7; test: Growth inhibition of human MCF7 cells at 10 uM after 48 hrs by coulter counting; settings: MCF7, 48 h, read-out: GI; procedure, shortened: as §1
[20] = tested on: HCC 2998; test: Growth inhibition of human HCC2998 cells at 10 uM after 48 hrs by coulter counting; settings: HCC 2998, 48 h, read-out: GI; procedure, shortened: as §1
[21] = tested on: UO-31; test: Growth inhibition of human UO31 cells at 10 uM after 48 hrs by coulter counting; settings: UO-31, 48 h, read-out: GI
Procedure, shortened: (§2)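 Single-dose screen in the NCI 60 human tumor cell line panel (nine subpanels). Compounds dissolved in DMSO and diluted in phosphate buffered saline, keeping final DMSO below 1%. Added in duplicate wells to cells at 6 × 10⁴ cells/ml. Controls held PBS and DMSO at matching dilutions. Incubated at 37 °C, humidified, 5% CO₂. Reported as percent growth of treated cells.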

[22] = tested on: EKVX; test: Growth inhibition of human EKVX cells at 10 uM after 48 hrs by coulter counting; settings: read-out: GI; procedure, shortened: as §1
[23] = tested on: NCI-H522; test: Growth inhibition of human NCI-H522 cells at 10 uM after 48 hrs by coulter counting; settings: NCI-H522, 48 h, read-out: GI; procedure, shortened: as §1
[24] = tested on: HL-60(TB); test: Growth inhibition of human HL-60(TB) cells at 10 uM after 48 hrs by coulter counting; settings: HL-60, 48 h, read-out: GI
Procedure, shortened: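 Test compound was dissolved in DMSO and diluted in phosphate-buffered saline to a final DMSO level below 1%. Dilutions were plated in duplicate with cell culture at 6 × 10⁴ cells/ml. Vehicle controls held PBS and DMSO at matching dilutions. Incubation was at 37 °C, humidified, under 5% CO₂. Data were reported as percent growth of treated cells.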

[25] = tested on: MDA-MB-435; test: Growth inhibition of human MDA-MB-435 cells at 10 uM after 48 hrs by coulter counting; settings: MDA-MB-435, 48 h, read-out: GI; procedure, shortened: as §1
[26] = tested on: NCI-H23; test: Growth inhibition of human NCI-H23 cells at 10 uM after 48 hrs by coulter counting; settings: NCI-H23, 48 h, read-out: GI; procedure, shortened: as §1
[27] = tested on: RPMI-8226; test: Growth inhibition of human RPMI8226 cells at 10 uM after 48 hrs by coulter counting; settings: RPMI-8226, 48 h, read-out: GI; procedure, shortened: as §1
[28] = tested on: HT-29; test: Growth inhibition of human HT-29 cells at 10 uM after 48 hrs by coulter counting; settings: HT-29, 48 h, read-out: GI; procedure, shortened: as §1
[29] = tested on: T47D; test: Growth inhibition of human T47D cells at 10 uM after 48 hrs by coulter counting; settings: read-out: GI; procedure, shortened: as §2
[30] = tested on: A498; test: Growth inhibition of human A498 cells at 10 uM after 48 hrs by coulter counting; settings: A498, 48 h, read-out: GI; procedure, shortened: as §1
[31] = tested on: OVCAR-4; test: Growth inhibition of human OVCAR4 cells at 10 uM after 48 hrs by coulter counting; settings: OVCAR-4, 48 h, read-out: GI; procedure, shortened: as §1
[32] = tested on: UACC-257; test: Growth inhibition of human UACC257 cells at 10 uM after 48 hrs by coulter counting; settings: UACC-257, 48 h, read-out: GI; procedure, shortened: as §2
[33] = tested on: SNB-19; test: Growth inhibition of human SNB19 cells at 10 uM after 48 hrs by coulter counting; settings: SNB-19, 48 h, read-out: GI; procedure, shortened: as §1
[34] = tested on: U-251; test: Growth inhibition of human U251 cells at 10 uM after 48 hrs by coulter counting; settings: U-251, 48 h, read-out: GI; procedure, shortened: as §2
[35] = tested on: A549; test: Growth inhibition of human A549 cells at 10 uM after 48 hrs by coulter counting; settings: A549, 48 h, read-out: GI; procedure, shortened: as §1
[36] = tested on: IGROV-1; test: Growth inhibition of human IGROV1 cells at 10 uM after 48 hrs by coulter counting; settings: IGROV-1, 48 h, read-out: GI; procedure, shortened: as §1
[37] = tested on: HCT-116; test: Growth inhibition of human HCT116 cells at 10 uM after 48 hrs by coulter counting; settings: HCT-116, 48 h, read-out: GI; procedure, shortened: as §1
[38] = tested on: SF-268; test: Growth inhibition of human SF268 cells at 10 uM after 48 hrs by coulter counting; settings: SF-268, 48 h, read-out: GI; procedure, shortened: as §1
[39] = tested on: SNB-75; test: Growth inhibition of human SNB75 cells at 10 uM after 48 hrs by coulter counting; settings: SNB-75, 48 h, read-out: GI; procedure, shortened: as §1
[40] = tested on: CAKI-1; test: Growth inhibition of human Caki1 cells at 10 uM after 48 hrs by coulter counting; settings: CAKI-1, 48 h, read-out: GI; procedure, shortened: as §1
[41] = tested on: UACC-62; test: Growth inhibition of human UACC62 cells at 10 uM after 48 hrs by coulter counting; settings: UACC-62, 48 h, read-out: GI; procedure, shortened: as §2
[42] = tested on: SF-539; test: Growth inhibition of human SF539 cells at 10 uM after 48 hrs by coulter counting; settings: SF-539, 48 h, read-out: GI; procedure, shortened: as §1

Q: For `COc1ccc(/C=C2\CCCC3=C2N=C2SC=CN2C3c2ccc(OC)c(OC)c2)cc1OC` (configuration not stated), which inhibition of growth at 10 µM [1] is on record?
A: > 10%

Q: What about the inhibition of growth at 10 µM [2] of the same molecule?
A: > 10%

Q: What about the inhibition of growth at 10 µM [3] of the same molecule?
A: > 10%

Q: What about the inhibition of growth at 10 µM [4] of the same molecule?
A: > 10%

Q: And the inhibition of growth at 10 µM [5]?
A: > 10%

Q: And the inhibition of growth at 10 µM [6]?
A: > 10%

Q: What about the inhibition of growth at 10 µM [7] of the same molecule?
A: > 10%

Q: And the inhibition of growth at 10 µM [8]?
A: > 10%

Q: What about the inhibition of growth at 10 µM [9] of the same molecule?
A: > 10%

Q: What about the inhibition of growth at 10 µM [10] of the same molecule?
A: > 10%

Q: What about the inhibition of growth at 10 µM [11] of the same molecule?
A: > 10%

Q: And the inhibition of growth at 10 µM [12]?
A: > 10%

Q: What about the inhibition of growth at 10 µM [13] of the same molecule?
A: > 10%

Q: What about the inhibition of growth at 10 µM [14] of the same molecule?
A: > 10%

Q: What about the inhibition of growth at 10 µM [15] of the same molecule?
A: > 10%

Q: What about the inhibition of growth at 10 µM [16] of the same molecule?
A: > 10%

Q: What about the inhibition of growth at 10 µM [17] of the same molecule?
A: 16.4%

Q: And the inhibition of growth at 10 µM [18]?
A: > 10%

Q: And the inhibition of growth at 10 µM [19]?
A: > 10%

Q: And the inhibition of growth at 10 µM [20]?
A: 14.9%

Q: And the inhibition of growth at 10 µM [21]?
A: 27.9%

Q: What about the inhibition of growth at 10 µM [22] of the same molecule?
A: > 10%

Q: And the inhibition of growth at 10 µM [23]?
A: 10.3%

Q: What about the inhibition of growth at 10 µM [24] of the same molecule?
A: 17.5%

Q: And the inhibition of growth at 10 µM [25]?
A: > 10%

Q: And the inhibition of growth at 10 µM [26]?
A: > 10%

Q: What about the inhibition of growth at 10 µM [27] of the same molecule?
A: > 10%

Q: And the inhibition of growth at 10 µM [28]?
A: > 10%

Q: And the inhibition of growth at 10 µM [29]?
A: > 10%

Q: And the inhibition of growth at 10 µM [30]?
A: > 10%

Q: What about the inhibition of growth at 10 µM [31] of the same molecule?
A: > 10%

Q: What about the inhibition of growth at 10 µM [32] of the same molecule?
A: 10.5%

Q: What about the inhibition of growth at 10 µM [33] of the same molecule?
A: > 10%

Q: What about the inhibition of growth at 10 µM [34] of the same molecule?
A: > 10%

Q: What about the inhibition of growth at 10 µM [35] of the same molecule?
A: > 10%

Q: And the inhibition of growth at 10 µM [36]?
A: > 10%

Q: And the inhibition of growth at 10 µM [37]?
A: > 10%

Q: What about the inhibition of growth at 10 µM [38] of the same molecule?
A: > 10%

Q: And the inhibition of growth at 10 µM [39]?
A: 12.4%

Q: What about the inhibition of growth at 10 µM [40] of the same molecule?
A: > 10%

Q: And the inhibition of growth at 10 µM [41]?
A: > 10%

Q: And the inhibition of growth at 10 µM [42]?
A: > 10%
